Source: ChEMBL document CHEMBL1153060, “Part 1: Structure-Activity Relationship (SAR) investigations of fused pyrazoles as potent, selective and orally available inhibitors of p38alpha mitogen-activated protein kinase” (Bioorg Med Chem Lett, 2009)
Values after ≈ are worked out from the molar mass of the structure shown.

Experiments:
[1] = tested on: Blood; assay: Inhibition of TNF-alpha-stimulated IL8 production in human whole blood incubated for 1 hr before TNFalpha challenge measured after 16 to 18 hrs; type: functional, tissue-based
Procedure, shortened: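 Human whole blood diluted to 50% and stimulated with TNFα, with IL-8 secretion as read-out. IC50 is the mean of at least three independent dose–response curves, or of two where flagged.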

[2] = tested on: THP-1; assay: Inhibition of LPS-induced TNFalpha release in human THP1 cells after 3 hrs; type: functional, cell-based; details: THP-1, 3 h
Procedure, shortened: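 THP1 cell line challenged with LPS, with TNFα secretion as read-out. IC50 is the mean of at least three independent dose–response curves, or of two where flagged.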

[3] = target: Mitogen-activated protein kinase 14 (Homo sapiens, UniProt Q16539); assay: Inhibition of human recombinant p38alpha assessed as phosphorylation of ATF2 by scintillation proximity assay
Mitogen-activated protein kinase 14, sequence (Q16539 whole entry): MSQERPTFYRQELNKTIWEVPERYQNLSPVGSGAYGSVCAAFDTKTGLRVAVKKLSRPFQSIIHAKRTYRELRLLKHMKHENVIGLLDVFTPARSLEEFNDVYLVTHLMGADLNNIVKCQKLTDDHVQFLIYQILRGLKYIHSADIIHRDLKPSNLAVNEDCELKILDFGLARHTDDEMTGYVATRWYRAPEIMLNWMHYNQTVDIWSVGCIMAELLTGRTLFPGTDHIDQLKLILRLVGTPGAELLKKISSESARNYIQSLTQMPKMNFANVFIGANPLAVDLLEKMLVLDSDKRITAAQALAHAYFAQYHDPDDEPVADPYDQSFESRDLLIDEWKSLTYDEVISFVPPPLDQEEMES

[4] = Solubility in simulated intestinal fluid; type: physicochemical
[5] = Solubility in phosphate buffered saline; type: physicochemical
[6] = Solubility in 0.01N HCl; type: physicochemical
[7] = Volume of distribution at steady state in Sprague-Dawley rat at 2 mg/kg, iv; type: ADME, organism-based; parameters: dose 2 mg/kg, route intravenous; details: in vivo, read-out: Vdss
Procedure, shortened: (§1)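 Male Sprague–Dawley rats given 2.0 mg/kg iv (in DMSO) or 2.0 mg/kg po. Values are the mean of three rats. Reported parameters are CL, Vdss, t1/2, AUC(0-inf) and oral F.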

[8] = Oral bioavailability in Sprague-Dawley rat at 2 mg/kg; type: ADME, organism-based; details: in vivo; procedure, shortened: as §1
[9] = Clearance in Sprague-Dawley rat at 2 mg/kg, iv; type: ADME, organism-based; parameters: dose 2 mg/kg, route intravenous; details: in vivo; procedure, shortened: as §1
[10] = Half life in Sprague-Dawley rat at 2 mg/kg, iv; type: ADME, organism-based; parameters: dose 2 mg/kg, route intravenous; details: in vivo; procedure, shortened: as §1
[11] = AUC (0 to infinity) in Sprague-Dawley rat at 2 mg/kg, po; type: ADME, organism-based; parameters: time infinity, dose 2 mg/kg, route oral; details: plasma; procedure, shortened: as §1
[12] = Ratio of drug level in brain to plasma in Lewis rat; type: ADME; details: read-out: BPR
[13] = tested on: Rattus norvegicus; assay: Inhibition of LPS-induced TNFalpha production in Lewis rat at 0.1 mg/kg, po administered 60 mins prior to LPS challenge measured after 90 mins by ELISA
[14] = target: Cytochrome P450 2D6 (Homo sapiens, UniProt P10635); assay: Inhibition of CYP2D6; type: ADME
Cytochrome P450 2D6, sequence (P10635 whole entry): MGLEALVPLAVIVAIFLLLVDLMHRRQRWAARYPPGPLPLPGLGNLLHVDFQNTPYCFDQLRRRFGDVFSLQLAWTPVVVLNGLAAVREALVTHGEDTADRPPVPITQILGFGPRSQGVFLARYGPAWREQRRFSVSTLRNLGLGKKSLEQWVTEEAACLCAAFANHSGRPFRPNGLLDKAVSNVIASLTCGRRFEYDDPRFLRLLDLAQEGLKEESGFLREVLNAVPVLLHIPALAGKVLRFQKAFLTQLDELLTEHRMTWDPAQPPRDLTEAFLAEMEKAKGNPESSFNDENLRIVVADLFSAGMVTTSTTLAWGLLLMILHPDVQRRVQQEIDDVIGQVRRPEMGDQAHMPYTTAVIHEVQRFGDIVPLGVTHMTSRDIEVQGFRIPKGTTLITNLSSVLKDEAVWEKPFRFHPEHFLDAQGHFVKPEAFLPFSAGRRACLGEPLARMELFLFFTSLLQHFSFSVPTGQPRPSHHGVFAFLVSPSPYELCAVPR

[15] = target: Cytochrome P450 2C19 (Homo sapiens, UniProt P33261); assay: Inhibition of CYP2C19; type: ADME
Cytochrome P450 2C19, sequence (P33261 whole entry): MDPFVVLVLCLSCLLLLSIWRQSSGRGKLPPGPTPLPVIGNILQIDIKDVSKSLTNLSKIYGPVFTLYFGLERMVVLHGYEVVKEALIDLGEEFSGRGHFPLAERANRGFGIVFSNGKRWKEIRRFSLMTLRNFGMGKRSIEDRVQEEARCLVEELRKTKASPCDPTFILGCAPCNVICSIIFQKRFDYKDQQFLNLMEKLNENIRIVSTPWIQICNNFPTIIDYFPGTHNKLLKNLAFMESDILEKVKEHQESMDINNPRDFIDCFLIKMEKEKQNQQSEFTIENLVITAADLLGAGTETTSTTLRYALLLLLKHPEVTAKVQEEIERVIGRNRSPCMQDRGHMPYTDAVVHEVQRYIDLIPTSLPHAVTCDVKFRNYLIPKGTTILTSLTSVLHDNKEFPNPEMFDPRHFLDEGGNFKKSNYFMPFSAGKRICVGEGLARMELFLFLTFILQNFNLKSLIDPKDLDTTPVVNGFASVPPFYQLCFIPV

[16] = tested on: Rattus norvegicus; assay: Inhibition of LPS-induced TNFalpha production in po dosed Lewis rat administered 60 mins prior to LPS challenge measured after 90 mins by ELISA
[17] = tested on: Rattus norvegicus; assay: Inhibition of LPS-induced TNFalpha production in Lewis rat at 0.03 mg/kg, po administered 60 mins prior to LPS challenge measured after 90 mins by ELISA
[18] = target: RAF proto-oncogene serine/threonine-protein kinase (Homo sapiens) (UniProt P04049); assay: Inhibition of c-Raf at 1.5 uM; values are per cent of control
RAF proto-oncogene serine/threonine-protein kinase (Homo sapiens), sequence (P04049 whole entry): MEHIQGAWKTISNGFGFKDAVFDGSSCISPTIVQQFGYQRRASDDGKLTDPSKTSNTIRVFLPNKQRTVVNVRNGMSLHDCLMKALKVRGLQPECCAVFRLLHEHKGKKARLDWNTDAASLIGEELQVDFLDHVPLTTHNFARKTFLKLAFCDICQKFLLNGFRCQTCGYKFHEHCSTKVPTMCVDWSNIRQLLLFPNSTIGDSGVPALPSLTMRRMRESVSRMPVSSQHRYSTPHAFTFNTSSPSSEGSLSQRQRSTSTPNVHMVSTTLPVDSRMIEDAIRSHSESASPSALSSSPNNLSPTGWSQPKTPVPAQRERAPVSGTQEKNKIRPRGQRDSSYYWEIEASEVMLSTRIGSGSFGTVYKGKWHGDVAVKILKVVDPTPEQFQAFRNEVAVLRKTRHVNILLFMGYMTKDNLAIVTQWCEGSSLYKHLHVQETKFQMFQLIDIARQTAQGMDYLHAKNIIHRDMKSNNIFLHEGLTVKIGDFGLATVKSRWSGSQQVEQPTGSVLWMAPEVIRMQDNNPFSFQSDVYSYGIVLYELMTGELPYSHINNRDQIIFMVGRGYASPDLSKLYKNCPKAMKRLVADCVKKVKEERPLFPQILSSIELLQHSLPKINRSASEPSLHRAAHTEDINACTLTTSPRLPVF

[19] = target: Cytochrome P450 2C9 (Homo sapiens, UniProt P11712); assay: Inhibition of CYP2C9; type: ADME
Cytochrome P450 2C9, sequence (P11712 whole entry): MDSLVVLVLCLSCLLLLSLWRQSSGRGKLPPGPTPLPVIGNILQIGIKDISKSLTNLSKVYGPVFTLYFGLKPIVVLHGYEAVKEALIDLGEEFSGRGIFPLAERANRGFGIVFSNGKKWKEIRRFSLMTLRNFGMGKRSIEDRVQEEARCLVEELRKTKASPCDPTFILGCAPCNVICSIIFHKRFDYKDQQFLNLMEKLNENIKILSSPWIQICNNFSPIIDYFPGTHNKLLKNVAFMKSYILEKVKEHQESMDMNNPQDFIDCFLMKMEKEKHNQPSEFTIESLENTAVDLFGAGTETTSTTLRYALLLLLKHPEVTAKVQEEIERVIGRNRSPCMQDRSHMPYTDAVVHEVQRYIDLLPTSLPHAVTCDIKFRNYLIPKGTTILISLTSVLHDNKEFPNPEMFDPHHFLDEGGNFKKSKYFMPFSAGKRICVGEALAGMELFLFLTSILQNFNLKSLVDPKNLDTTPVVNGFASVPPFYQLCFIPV

[20] = tested on: Rattus norvegicus; assay: Inhibition of LPS-induced TNFalpha production in Lewis rat at 0.3 mg/kg, po administered 60 mins prior to LPS challenge measured after 90 mins by ELISA
[21] = tested on: Rattus norvegicus; assay: Inhibition of LPS-induced TNFalpha production in Lewis rat at 0.01 mg/kg, po administered 60 mins prior to LPS challenge measured after 90 mins by ELISA
[22] = species: Rattus norvegicus; assay: Plasma concentration in Lewis rat at ED50; type: ADME, organism-based; details: in vivo
[23] = Protein binding in rat plasma by ultrafiltration method; details: read-out: PPB (converted)

Compound | IC50 [1] [nM] | IC50 [2] [nM] | IC50 [3] [nM] | Vd [7] [L/kg] | bioavailability [8] [%] | clearance [9] [mL/min/kg] | half-life [10] [h] | AUC(0-inf) [11] [ng·h/mL] | other results
Cn1c(=O)cc(Nc2cc(C(=O)NC3CC3)ccc2F)c2cnn(-c3ccc(F)cc3F)c21 | 19 | 6.7 | 13 | – | – | – | – | – | –
Cc1ccc(C(=O)NC2CC2)cc1Nc1cc(=O)n(C)c2c1cnn2-c1ccc(F)cc1F | 2.4 | 1 | – | – | – | – | – | – | –
Cc1ccc(C(=O)O)cc1Nc1cc(=O)n(C)c2c1cnn2-c1ccc(F)cc1F | > 2500 | > 2500 | > 1000 | – | – | – | – | – | –
Cn1c(=O)cc(Oc2cc(C(=O)NC3CC3)ccc2Cl)c2cnn(-c3cc(F)ccc3F)c21 | 79 | 14 | 3.3 | – | – | – | – | – | solubility [4]: 49 µg/mL (≈ 104 µM); solubility [5]: 14.7 µg/mL (≈ 31.2 µM); solubility [6]: 24.8 µg/mL (≈ 52.7 µM)
CCn1c(=O)cc(Nc2cc(C(=O)NC3CC3)ccc2Cl)c2cnn(-c3ccc(F)cc3)c21 | 0.93 | 1 | 1.2 | 1.8 | 45 | 6.83 | 3.7 | 2290 | –
Cc1ccc(C(=O)NC2CC2)cc1Oc1cc(=O)n(C)c2c1cnn2-c1cc(F)ccc1F | 16 | 5 | 6.1 | – | – | – | – | – | –
Cc1ccc(C(=O)NC2CC2)cc1Oc1cc(=O)n(C)c2c1cnn2-c1c(F)cccc1F | 2.6 | 1 | 1.4 | 1.3 | 7 | 10.5 | 2.3 | 244 | –
Cc1ccc(C(=O)NC2CC2)cc1Nc1cc(=O)n(C)c2c1cnn2-c1cc(F)ccc1F | 2.5 | 1 | 2.9 | – | – | – | – | – | –
Cc1ccc(C(=O)NC(C)(C)C)cc1Nc1cc(=O)n(C)c2c1cnn2-c1ccc(F)cc1F | 204 | 65 | 269 | – | – | – | – | – | –
Cn1c(=O)cc(Nc2ccc(F)cc2F)c2cnn(-c3ccc(F)cc3F)c21 | > 2500 | 937 | > 1000 | – | – | – | – | – | –
Cn1c(=O)cc(Nc2cc(C(=O)NC3CC3)ccc2F)c2cnn(-c3c(F)cccc3F)c21 | 8.2 | 3.2 | 1.9 | – | – | – | – | – | –
Cc1ccc(C(N)=O)cc1Nc1cc(=O)n(C)c2c1cnn2-c1ccc(F)cc1F | 3.4 | 1.9 | 2.6 | – | – | – | – | – | –
Cn1c(=O)cc(Nc2cc(C(=O)NC3CC3)ccc2Cl)c2cnn(-c3cc(F)ccc3F)c21 | 1.9 | 1.1 | 1.1 | 1.2 | 56 | 8.67 | 2.1 | 2160 | solubility [4]: 35.2 µg/mL (≈ 74.9 µM); solubility [5]: 24.9 µg/mL (≈ 53 µM); solubility [6]: 28.6 µg/mL (≈ 60.9 µM)
CONC(=O)c1ccc(C)c(Nc2cc(=O)n(C)c3c2cnn3-c2ccc(F)cc2F)c1 | 1.4 | 1.1 | 1.1 | 1.7 | 15 | 43.3 | 3.3 | 120 | –
CCn1c(=O)cc(Nc2cc(C(=O)NC3CC3)ccc2C)c2cnn(-c3ccc(F)cc3)c21 | 1.9 | 1.1 | 4 | – | – | – | – | – | –
Cn1c(=O)cc(NC2CCOCC2)c2cnn(-c3cccc(F)c3)c21 | > 2500 | > 2500 | > 1000 | – | – | – | – | – | –
Cn1c(=O)cc(Nc2cc(C(=O)NC3CC3)ccc2Cl)c2cnn(-c3ccc(F)cc3F)c21 | 1.1 | 0.44 | – | 1.2 | 81 | 6.17 | 3.8 | 4610 | Kp [12]: 0.06; inhibition in vivo at 0.1 mg/kg [13]: 83.9%; IC50 [14]: 22700 nM; IC50 [15]: 16000 nM; ED50 [16]: 0.05 mg/kg; inhibition in vivo at 0.03 mg/kg [17]: 22.6%; solubility [4]: 81.7 µg/mL (≈ 174 µM); residual activity [18]: 75%; IC50 [19]: 8400 nM; solubility [5]: 60.6 µg/mL (≈ 129 µM); inhibition in vivo at 0.3 mg/kg [20]: 98.4%; inhibition in vivo at 0.01 mg/kg [21]: 21.6%; solubility [6]: 67.1 µg/mL (≈ 143 µM); Cp [22]: 0.9 ng/mL; fraction unbound [23]: 0.02
Cc1ccc(C(N)=O)cc1Nc1cc(=O)n(C)c2c1cnn2-c1cc(F)ccc1F | 7.1 | 7.5 | 3.7 | – | – | – | – | – | –
Cn1c(=O)cc(Nc2cc(C(=O)NC3CC3)ccc2Cl)c2cnn(-c3c(F)cccc3F)c21 | 1.5 | 0.62 | 1.1 | 1.9 | 9 | 21.7 | 3.4 | 139 | –
Cc1ccncc1Nc1cc(=O)n(C)c2c1cnn2-c1cc(F)ccc1F | 403 | 208 | 444 | – | – | – | – | – | –
Cc1ccc(C(=O)NC2CC2)cc1Nc1cc(=O)n(C)c2c1cnn2-c1c(F)cccc1F | 1.3 | 0.87 | 1.9 | 1.2 | 12 | 14.7 | 2.8 | 273 | –
CCn1c(=O)cc(Oc2cc(C(=O)NC3CC3)ccc2C)c2cnn(-c3ccc(F)cc3)c21 | 13 | 1.8 | 4 | 1.1 | 41 | 4.5 | 3.2 | 1500 | –
Cc1ccc(C(=O)NC2CC2)cc1Oc1cc(=O)n(C)c2c1cnn2-c1ccc(F)cc1F | 16 | 3.5 | 7.8 | – | – | – | – | – | solubility [4]: 12.2 µg/mL (≈ 27.1 µM); solubility [5]: 5.3 µg/mL (≈ 11.8 µM); solubility [6]: 5.7 µg/mL (≈ 12.7 µM)
Cc1ccc(C(=O)NC2CC2)cc1Nc1cc(=O)n(C)c2c1cnn2-c1cccc(F)c1 | 1.7 | 1.3 | 3.3 | – | – | – | – | – | –
Cn1c(=O)cc(Nc2ccc(F)cc2)c2cnn(-c3c(F)cccc3F)c21 | > 833 | 546 | > 1000 | – | – | – | – | – | –
CCn1c(=O)cc(Nc2cc(C(=O)NC3CC3)ccc2Cl)c2cnn(-c3ccc(F)cc3F)c21 | 1.3 | 0.67 | 1.1 | 1.5 | 16 | 7 | 3.4 | 776 | –
Cc1ccc(C(=O)NC2CC2)cc1Oc1cc(=O)n(C)c2c1cnn2-c1cccc(F)c1 | 29 | 12 | 8.5 | – | – | – | – | – | –
